Test results taken from ChEMBL document CHEMBL1135904, “Toward an optimal joint recognition of the S1' subsites of endothelin converting enzyme-1 (ECE-1), angiotensin converting enzyme (ACE), and neutral endopeptidase (NEP)” (J Med Chem, 2002).

How the values were obtained:
Neprilysin = target: T1, Neprilysin (Oryctolagus cuniculus, UniProt P08049); assay: Inhibition of neutral endopeptidase (NEP)
T1 sequence (P08049 whole entry): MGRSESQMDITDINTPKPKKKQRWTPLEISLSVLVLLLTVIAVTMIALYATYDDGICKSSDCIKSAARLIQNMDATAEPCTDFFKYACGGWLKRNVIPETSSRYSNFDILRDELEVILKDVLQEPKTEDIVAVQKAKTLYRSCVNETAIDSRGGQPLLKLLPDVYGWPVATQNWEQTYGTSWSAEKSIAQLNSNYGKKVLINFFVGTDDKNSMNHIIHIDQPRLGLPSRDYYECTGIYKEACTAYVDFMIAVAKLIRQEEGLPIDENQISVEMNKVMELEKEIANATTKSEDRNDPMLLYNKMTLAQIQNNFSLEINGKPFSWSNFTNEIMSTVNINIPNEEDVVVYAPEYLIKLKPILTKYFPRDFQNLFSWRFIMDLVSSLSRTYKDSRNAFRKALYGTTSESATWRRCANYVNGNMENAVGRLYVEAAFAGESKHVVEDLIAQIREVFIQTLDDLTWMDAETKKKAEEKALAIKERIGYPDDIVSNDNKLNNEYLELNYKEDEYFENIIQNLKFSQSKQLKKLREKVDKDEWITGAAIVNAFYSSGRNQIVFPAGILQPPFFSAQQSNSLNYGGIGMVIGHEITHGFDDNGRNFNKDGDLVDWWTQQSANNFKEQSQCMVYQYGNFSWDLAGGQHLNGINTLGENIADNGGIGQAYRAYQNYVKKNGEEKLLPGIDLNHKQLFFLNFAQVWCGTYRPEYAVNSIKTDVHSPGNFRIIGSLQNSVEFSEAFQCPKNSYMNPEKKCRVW
How it was run: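 NEP purified from rabbit kidney (final 250 ng/mL) preincubated 10 min at 37 °C with or without increasing inhibitor concentrations in 50 mM Tris-HCl pH 7.4. Substrate Dansyl-Gly-(p-NO2)Phe-β-Ala (DGPA; Km 37 μM) added to 50 μM final. Reaction stopped after 1 h with DMSO. Fluorescence read at ex 340/em 530 nm.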

[1] = target: T2, Angiotensin-converting enzyme (Rattus norvegicus, UniProt P47820); assay: Inhibition of Angiotensin I converting enzyme ACE)
T2 sequence (P47820 whole entry): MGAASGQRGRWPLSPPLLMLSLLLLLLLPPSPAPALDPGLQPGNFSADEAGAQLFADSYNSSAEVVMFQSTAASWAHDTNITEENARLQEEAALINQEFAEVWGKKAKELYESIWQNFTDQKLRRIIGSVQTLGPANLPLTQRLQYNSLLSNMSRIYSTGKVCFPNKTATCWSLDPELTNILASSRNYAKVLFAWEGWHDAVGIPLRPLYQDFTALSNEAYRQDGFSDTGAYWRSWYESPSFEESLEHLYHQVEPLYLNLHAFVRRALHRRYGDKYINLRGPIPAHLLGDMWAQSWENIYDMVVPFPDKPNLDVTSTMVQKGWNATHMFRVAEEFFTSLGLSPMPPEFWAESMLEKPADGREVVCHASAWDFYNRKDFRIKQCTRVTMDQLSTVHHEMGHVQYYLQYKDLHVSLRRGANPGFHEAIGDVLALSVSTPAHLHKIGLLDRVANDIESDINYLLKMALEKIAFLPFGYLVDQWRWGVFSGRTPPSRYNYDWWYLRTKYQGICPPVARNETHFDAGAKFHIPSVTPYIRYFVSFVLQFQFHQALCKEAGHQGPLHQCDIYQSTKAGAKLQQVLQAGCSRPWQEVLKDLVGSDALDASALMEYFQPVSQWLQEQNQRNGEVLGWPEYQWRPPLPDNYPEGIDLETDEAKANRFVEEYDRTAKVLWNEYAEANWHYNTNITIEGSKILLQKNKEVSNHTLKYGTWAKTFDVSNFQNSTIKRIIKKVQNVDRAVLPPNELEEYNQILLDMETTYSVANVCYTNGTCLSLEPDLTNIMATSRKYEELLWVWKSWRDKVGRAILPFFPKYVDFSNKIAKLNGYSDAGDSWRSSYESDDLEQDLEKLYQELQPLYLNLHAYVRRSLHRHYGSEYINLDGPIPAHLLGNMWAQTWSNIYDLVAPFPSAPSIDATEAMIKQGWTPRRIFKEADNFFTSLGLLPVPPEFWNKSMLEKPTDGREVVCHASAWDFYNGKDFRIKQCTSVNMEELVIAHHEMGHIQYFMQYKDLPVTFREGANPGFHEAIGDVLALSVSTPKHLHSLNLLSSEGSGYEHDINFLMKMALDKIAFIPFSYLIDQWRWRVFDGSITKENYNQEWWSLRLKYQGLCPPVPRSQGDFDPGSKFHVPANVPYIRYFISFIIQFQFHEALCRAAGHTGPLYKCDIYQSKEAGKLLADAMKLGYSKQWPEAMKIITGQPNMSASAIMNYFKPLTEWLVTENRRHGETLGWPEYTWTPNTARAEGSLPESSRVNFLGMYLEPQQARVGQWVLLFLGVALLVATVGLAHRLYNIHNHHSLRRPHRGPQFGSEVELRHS
How it was run: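 ACE purified from rat testis, final 0.02 pmol/100 µL, preincubated 10 min at 37 °C with or without various inhibitor concentrations in 50 mM Tris/HCl/NaCl 1% pH 7.4. Then 50 µM N-Cbz-Phe-His-Leu (Km 50 µM) added for 30 min. Stopped with 2 N NaOH and diluted with water. Released His-Leu measured fluorometrically.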

[2] = target: T3, Endothelin-converting enzyme 1 (Homo sapiens, UniProt P42892); assay: Inhibition of Endothelin-converting enzyme 1 (ECE)
T3 sequence (P42892 whole entry): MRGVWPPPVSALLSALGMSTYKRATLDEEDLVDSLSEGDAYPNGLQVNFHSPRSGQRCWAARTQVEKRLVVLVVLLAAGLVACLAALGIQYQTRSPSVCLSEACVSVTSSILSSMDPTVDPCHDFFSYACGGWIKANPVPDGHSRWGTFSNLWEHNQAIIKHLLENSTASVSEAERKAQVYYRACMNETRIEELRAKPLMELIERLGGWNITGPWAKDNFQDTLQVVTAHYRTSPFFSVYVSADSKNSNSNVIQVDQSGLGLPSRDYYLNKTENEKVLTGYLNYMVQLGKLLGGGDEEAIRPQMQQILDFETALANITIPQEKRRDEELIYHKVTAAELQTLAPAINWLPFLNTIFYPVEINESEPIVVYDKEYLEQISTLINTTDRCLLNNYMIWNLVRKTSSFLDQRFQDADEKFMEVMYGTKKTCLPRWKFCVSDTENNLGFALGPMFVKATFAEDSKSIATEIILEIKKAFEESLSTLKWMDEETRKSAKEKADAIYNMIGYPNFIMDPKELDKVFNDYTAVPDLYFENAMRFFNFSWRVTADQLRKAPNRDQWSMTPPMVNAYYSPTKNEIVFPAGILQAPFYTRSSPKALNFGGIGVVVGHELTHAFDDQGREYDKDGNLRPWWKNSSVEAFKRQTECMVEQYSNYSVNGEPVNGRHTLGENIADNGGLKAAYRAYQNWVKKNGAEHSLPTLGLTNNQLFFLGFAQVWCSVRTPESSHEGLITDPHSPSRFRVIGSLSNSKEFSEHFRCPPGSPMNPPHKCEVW

IC50 (Neprilysin) | IC50 [1] | IC50 [2] | Compound
2.3 µM |  |  | O=C(O)[C@H](Cc1ccc2c(c1)oc1ccccc12)NCP(=O)(O)O
0.004 µM | 0.175 µM | 0.62 µM | O=C1N[C@H](C(=O)O)CCCCCCc2cccc(c2)CC1CS (stereo not given in full)
0.09 µM |  |  | CS(=O)(=O)N[C@@H](CCCCN)C(=O)N[C@@H](Cc1ccccc1)P(=O)(O)CC1(C(=O)N[C@@H](Cc2c[nH]c3ccccc23)C(=O)O)CCCC1
